Screening data (PubChem)
The list is not random: actives were taken first. Their share in the collection is about 12%.
Cl transport mod: KCC2 cotransporter modulators, thallium flux, primary screen, cell-based, HEK293 KCC2, FluoZin-2 fluorescence, MLSMR | B-score of Tl+ flux slope (higher = more flux/activation; lower = inhibition) at 10 µM | AID 1456, 2008 | KCC2 cells, thallium flux FluoZin-2 fluorescence | actives 2.2% (n = 190,000);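 active = thallium flux slope and its plate-corrected score both differing from the plate sample mean at a set confidence after two filtering rounds, in either direction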;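 also: slope of fluorescence scaled to starting intensity during 10 to 20 s after thallium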
ROMK primary: ROMK potassium channel modulators, primary screen, cell-based, thallium flux, MLSMR library; ATP-sensitive inward rectifier potassium channel 1 (Homo sapiens), P48048; Tet-inducible ROMK, thallium flux fluorescence; actives lie on both sides; B-score at 10 µM; actives 2% (n = 130,000); AID 1918, 2009;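 active = signal ratio slope over the read window, or its plate-corrected B-score, at least 3 SD from the plate mean, either direction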;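 also: B-score of the F/F0 ratio slope over 7 to 12 s after thallium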
Target sequence (P48048 whole entry, looked up): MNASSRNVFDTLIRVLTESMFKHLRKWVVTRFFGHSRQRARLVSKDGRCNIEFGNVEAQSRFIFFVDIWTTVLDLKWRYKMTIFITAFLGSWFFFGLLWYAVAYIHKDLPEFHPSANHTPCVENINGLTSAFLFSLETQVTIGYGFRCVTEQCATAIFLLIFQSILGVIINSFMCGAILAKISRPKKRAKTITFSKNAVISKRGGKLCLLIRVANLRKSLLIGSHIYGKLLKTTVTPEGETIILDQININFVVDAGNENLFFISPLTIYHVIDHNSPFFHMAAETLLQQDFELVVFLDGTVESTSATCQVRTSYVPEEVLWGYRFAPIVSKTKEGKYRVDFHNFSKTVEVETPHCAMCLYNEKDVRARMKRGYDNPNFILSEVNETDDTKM
L major viab: Leishmania major promastigote growth inhibition, primary screen; Leishmania major promastigotes, resazurin fluorescence viability; actives 9% (n = 200,000); inhibition, % at 10 µM; in the data active = inhibition above about 50%;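 also: promastigotes grown with compound for 44 hours at 28 °C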
Diaph act CS: compounds boosting diaphorase resazurin reduction – biochemical, uHTS, resorufin fluorescence, counter-screen for diaphorase-coupled primary assays, primary screen; activation factor at 20 µM; Diaphorase/resazurin coupled assay, 16 min; active compounds read high; 1 = vehicle wells, 0 = NADH-free wells; actives 0.005% (n = 190,000);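 active = diaphorase activity raised at least twofold by the compound at 20 µM; inactive = activation factor below 2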
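Test system: Clostridium kluyveri diaphorase, purified enzyme. Buffer or medium: 50 mM HEPES pH 7.4 buffer plus MgCl2 and Tween 20. Also added: 0.114 mM NADH and 0.1 mM resazurin, final amounts. Dosing: compound 20 µM once, DMSO 1%. Schedule: 16 min enzyme reaction, ambient temperature. Detection: fluorescence of resorufin, 544 nm excitation, 590 nm emission.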
Diaphorase inh: diaphorase inhibitors and chemical oxidizers, primary screen, counter-screen for diaphorase-coupled primary assays, biochemical, uHTS, resorufin fluorescence. diaphorase resazurin-to-resorufin fluorescence, NADH, 16 min; bacterial (C. kluyveri) enzyme, not human. actives 0.69% (n = 190,000). inhibition, % at 20 µM. AID 1217, 2008;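 active = primary screen inhibition at 20 µM above a set limit, cut at about 50% in these data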;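 also: plate controls were DMSO with full reaction for no effect and wells lacking NADH for full effect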
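controls = No-NADH positive control and DMSO neutral control | system = Clostridium kluyveri diaphorase enzyme | timing = reaction incubation of 16 min at room temperature | signal = resorufin fluorescence 544/590 nm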
WT yeast gro inh: growth inhibition of WT strain, primary screen, mitochondrial fusion inhibitor project, WT and mutant strains, chemical genetic | actives 2.1% (n = 190,000) | inhibition, % at 10 µM | AID 1362, 2008 | mitochondrial fusion phenotypic screen; in the data active = inhibition above about 58%; tested in S. cerevisiae
* marks the source's active call; other numbers are inactive results; . = not tested or not shown; ! = repeats disagree.

SMILES	Cl transport mod	ROMK primary	L major viab	Diaph act CS	Diaphorase inh	WT yeast gro inh
COc1ccc(NCc2ccc([N+](=O)[O-])s2)cc1	0.047	-0.367	73.3*	0.8	21.5	-3.6
O=C(CCN1C(=O)C2C3C=CC(C3)C2C1=O)N1CCN(c2cccc(Cl)c2)CC1 (stereo not given)	.	.	55.6*	0.9	7.9	-10.0
COc1ccc([N+](=O)[O-])cc1N(CC1CO1)S(=O)(=O)c1ccc(C)cc1 (stereo not given)	-1.01	-0.615	28.8	1	1.0	-5.6
Cc1ccc(-n2nnnc2SCC(=O)Nc2sccc2C#N)cc1	0.486	0.121	-4.5	0.9	13.3	-1.6
Cc1[nH]c2ccccc2c1C(C[N+](=O)[O-])c1cccs1 (stereo not given)	-0.0943	-0.303	-4.9	0.8	15.9	-8.5
Cc1cc(S(=O)(=O)N2CCN=C2c2ccccc2)c(C)cc1Cl	-0.793	.	-0.6	1	-3.9	4.1
CCCCCOc1ccc(Cl)cc1CN1CCOCC1	-1.2	-0.156	79.6*	0.9	9.6	38.6
Cc1cc(S(=O)(=O)NC2CCCCC2)ccc1OCC(=O)NCC1CCCO1 (stereo not given)	1.49	-1.01	-6.4	1	-2.4	13.0
COc1ccc(-c2cnc3c(c2)CCC3(C#N)C#N)cc1	0.269	1.03	31.6	0.9	11.6	-9.2
CCC(Sc1nccn1C)C(=O)Nc1ccc(Cl)cn1 (stereo not given)	.	-0.282	-9.0	1	0.8	9.2
CCOc1cc(-c2c(C#N)c(N)nc3c2CCCC3C)ccc1O (stereo not given)	0.78	.	46.0	0.9	14.3	28.0
Cc1ccc(C(=O)ONc2ccc(N=NC(=O)c3ccccc3O)cc2)cc1	0.183	-0.0343	0.2	0.5	54.2*	38.0
C/C(=N\NC(=O)CNC(=O)c1ccncc1)c1ccc(C)cc1	.	-0.62	2.9	1.1	-8.2	13.2
CCN(C(=O)COC(=O)c1ccc2[nH]c3c(c2c1)CCCC3)C1CCS(=O)(=O)C1 (stereo not given)	-0.0269	-0.0509	31.3	1	3.9	-6.2
Cc1c(C(=O)NCc2ccc3c(c2)OCO3)oc2ccc(Br)cc12	-0.81	-0.0462	-5.2	0.8	17.4	61.7*
Cc1ccccc1C(=O)N1CCc2cc(-c3nc(NC(=O)Cc4ccc5c(c4)OCO5)sc3C)ccc21	-0.0153	0.3	98.8*	0.9	8.9	36.5
COc1ccc(C(CC(=O)NCc2ccccc2)Sc2n[nH]c(-c3ccc(Cl)cc3)n2)cc1 (stereo not given)	-0.00548	.	52.4*	1	3.2	-18.4
Clc1cccc(N/N=C(\Cc2nc3ccccc3[nH]2)c2ccccc2)c1	-0.273	.	22.1	0.9	14.1	62.1
CCCOc1ccc(CC(=O)NCC2(c3ccccc3)CCOCC2)cc1OC	-0.014	.	-2.4	0.8	16.0	22.2
COc1ccc(-c2n[nH]c3c2C(c2ccc(OC)c(OC)c2)N(c2ccccc2)C3=O)cc1 (stereo not given)	-1.32	0.338	96.5*	0.9	7.9	-5.6
CCCC(=O)NC(c1ccco1)c1c(O)ccc2ccccc12 (stereo not given)	.	.	56.7*	0.6	43.9	-9.2
Cc1c(C(=O)c2ccc(Cl)cc2[N+](=O)[O-])c2ccccn2c1CCC#N	-1.18	-0.0144	-4.0	0.4	63.6*	2.6
CCOc1ccc(NC(=O)c2cccc(-n3cnnn3)c2)cc1	0.523	0.855	-7.6	0.9	12.5	7.2
CCOC(=O)c1cnc2ccc(C)cc2c1Nc1ccc(N2CCOCC2)cc1	.	.	52.5*	0.7	29.3	42.9
Cc1ccc(-c2nnc(SCc3ccc(C#N)cc3)n2Cc2ccco2)cc1	-1.13	.	66.0*	0.8	18.3	13.2
CN1CCN(CC(=O)Nc2nnc(-c3cccs3)s2)CC1	0.92	1.3	-4.6	0.9	9.2	-4.0
